Results published in ChEMBL document CHEMBL1149768, “Novel Pd(II) complexes of 1-N-substituted 3-phenyl-2-pyrazoline derivatives and evaluation of antiamoebic activity” (Eur J Med Chem, 2008).

Tested on: Entamoeba histolytica
Test: Antiamoebic activity against Entamoeba histolytica HM1 IMSS after 72 hrs by serial dilution method
Format: functional, organism-based
How it was run: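 Compounds were dissolved in DMSO and diluted in medium to 1 mg/mL, then to 0.1 mg/mL, with two-fold serial dilutions in microplate wells. Metronidazole was the standard. Each well got 1.7 × 10⁴ trophozoites, was gassed with N₂ and held at 37 °C for 72 h. Plates were methanol-fixed, eosin-stained and solubilised in 0.1 N NaOH, and OD was read at 490 nm. IC50 came from linear regression of % inhibition versus log dose.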

Row | IC50 [µM] | Structure (SMILES)
1 | 10.3 | CC1CN(C(N)=S)N=C1c1ccccc1 (stereo not given)
2 | 4.57 | Cc1ccccc1NC(=S)N1CC(C)C(c2ccccc2)=N1 (stereo not given)
3 | 4.62 | CC1CN(C(=S)NCc2ccccc2Cl)N=C1c1ccccc1 (stereo not given)
4 | 8.69 | CC1CN(C(=S)N2CCN(c3ccccc3)CC2)N=C1c1ccccc1 (stereo not given)
5 | 9.13 | CC(C)CNC(=S)N1CC(C)C(c2ccccc2)=N1 (stereo not given)
6 | 8.75 | CC1CN(C(=S)NC2CCCC2)N=C1c1ccccc1 (stereo not given)
7 | 15.2 | CC(C)NC(=S)N1CC(C)C(c2ccccc2)=N1 (stereo not given)
8 | 4.32 | CCCCNC(=S)N1CC(C)C(c2ccccc2)=N1 (stereo not given)
9 | 6.63 | CC1CN(C(=S)NC2CCCCC2)N=C1c1ccccc1 (stereo not given)
10 | 2.32 | CC1CN(C(=S)NC2CCCCCCC2)N=C1c1ccccc1 (stereo not given)
